Test results taken from ChEMBL document CHEMBL2346664, “Synthesis, characterization and in vitro anticancer evaluation of novel 1,2,4-triazolin-3-one derivatives” (2013).

What was measured:
Format in all cases: functional
DU-145 = assay: Growth inhibition of human DU145 cells assessed as cell growth at 10 '-7 M after 48 hrs by sulforhodamine B assay; conditions: DU-145, 48 h, read-out: Activity
K562 = assay: Growth inhibition of human K562 cells after 48 hrs by sulforhodamine B assay; conditions: K562, 48 h
How it was run: (§1)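 NCI 60-cell-line five-dose screen. Cells were plated at 5,000–40,000/well by doubling time and grown 24 h at 37 °C, 5% CO2. Time-zero plates were TCA-fixed. Drug from DMSO stock was tested at 0.01, 0.1, 1, 10 and 100 µM final for 48 h continuous exposure. Read-out was SRB at 515 nm. GI50 is the concentration giving 50% reduction in net protein increase versus untreated control.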

BT-549 [1] = assay: Growth inhibition of human BT549 cells assessed as cell growth at 10 '-8 M after 48 hrs by sulforhodamine B assay; conditions: BT-549, 48 h, read-out: Activity
How it was run: (§2)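 Percent growth at each of the five concentrations of the 48 h continuous-exposure NCI SRB screen. Drug stocks were in DMSO at 400× the top final concentration and diluted in medium with gentamicin. Growth was calculated as [(Ti-Tz)/(C-Tz)]×100 when Ti ≥ Tz, or [(Ti-Tz)/Tz]×100 when Ti < Tz. Tz plates were fixed at drug addition; untreated wells served as control. Absorbance was read at 515 nm.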

MDA-MB-435 = assay: Growth inhibition of human MDA-MB-435 cells assessed as cell growth at 10 '-7 M after 48 hrs by sulforhodamine B assay; conditions: MDA-MB-435, 48 h, read-out: Activity
OVCAR-4 = assay: Growth inhibition of human OVCAR4 cells assessed as cell growth at 10 '-5 M after 48 hrs by sulforhodamine B assay; conditions: OVCAR-4, 48 h, read-out: Activity
U-251 = assay: Growth inhibition of human U251 cells assessed as cell growth at 10 '-7 M after 48 hrs by sulforhodamine B assay; conditions: U-251, 48 h, read-out: Activity
CAKI-1 = assay: Growth inhibition of human CAKI-1 cells after 48 hrs by sulforhodamine B assay; conditions: CAKI-1, 48 h
How it was run: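 NCI 60-cell-line five-dose screen at 0.01, 0.1, 1, 10 and 100 µM final. Cells were plated at 5,000–40,000/well and grown 24 h at 37 °C, 5% CO2, then exposed to drug continuously for 48 h. Adherent cells were fixed with cold TCA (10% final) and stained with SRB; absorbance read at 515 nm. GI50 is the concentration where [(Ti-Tz)/(C-Tz)]×100 = 50, with Tz plates fixed at drug addition.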

[2] = Growth inhibition of human EKVX cells after 48 hrs by sulforhodamine B assay; how it was run: as §1
Malme-3M = assay: Growth inhibition of human MALME-3M cells assessed as cell growth at 10 '-7 M after 48 hrs by sulforhodamine B assay; conditions: read-out: Activity
[3] = Growth inhibition of human HCC2998 cells assessed as cell growth at 10 '-4 M after 48 hrs by sulforhodamine B assay; conditions: HCC 2998, 48 h, read-out: Activity
SK-MEL-28 = assay: Growth inhibition of human SK-MEL-28 cells assessed as growth inhibition at 10 uM after 48 hrs by sulforhodamine B assay; conditions: SK-MEL-28, 48 h, read-out: GI
RXF 393 = assay: Growth inhibition of human RXF393 cells assessed as cell growth at 10 '-8 M after 48 hrs by sulforhodamine B assay; conditions: RXF 393, 48 h, read-out: Activity
HOP-62 = assay: Growth inhibition of human HOP62 cells assessed as cell growth at 10 '-7 M after 48 hrs by sulforhodamine B assay; conditions: HOP-62, 48 h, read-out: Activity
BT-549 [4] = assay: Growth inhibition of human BT549 cells assessed as cell growth at 10 '-6 M after 48 hrs by sulforhodamine B assay; conditions: BT-549, 48 h, read-out: Activity; how it was run: as §2
OVCAR-8 [5] = assay: Growth inhibition of human OVCAR8 cells assessed as cell growth at 10 '-7 M after 48 hrs by sulforhodamine B assay; conditions: OVCAR-8, 48 h, read-out: Activity
UACC-257 = assay: Growth inhibition of human UACC257 cells assessed as cell growth at 10 '-6 M after 48 hrs by sulforhodamine B assay; conditions: UACC-257, 48 h, read-out: Activity
OVCAR-8 [6] = assay: Growth inhibition of human OVCAR8 cells assessed as cell growth at 10 '-5 M after 48 hrs by sulforhodamine B assay; conditions: OVCAR-8, 48 h, read-out: Activity
SNB-19 = assay: Growth inhibition of human SNB19 cells assessed as cell growth at 10 '-6 M after 48 hrs by sulforhodamine B assay; conditions: SNB-19, 48 h, read-out: Activity
KM12 = assay: Growth inhibition of human KM12 cells assessed as cell growth at 10 '-6 M after 48 hrs by sulforhodamine B assay; conditions: KM12, 48 h, read-out: Activity
SF-295 = assay: Growth inhibition of human SF295 cells assessed as growth inhibition at 10 uM after 48 hrs by sulforhodamine B assay; conditions: SF-295, 48 h, read-out: GI
[7] = Growth inhibition of human NCI-ADR-RES cells assessed as cell growth at 10 '-8 M after 48 hrs by sulforhodamine B assay; conditions: read-out: Activity
NCI-H23 [8] = assay: Growth inhibition of human NCI-H23 cells assessed as cell growth at 10 '-5 M after 48 hrs by sulforhodamine B assay; conditions: NCI-H23, 48 h, read-out: Activity
M14 = assay: Growth inhibition of human M14 cells after 48 hrs by sulforhodamine B assay; conditions: M14, 48 h; how it was run: as §1
NCI-H23 [9] = assay: Growth inhibition of human NCI-H23 cells assessed as cell growth at 10 '-6 M after 48 hrs by sulforhodamine B assay; conditions: NCI-H23, 48 h, read-out: Activity
MOLT-4 = assay: Growth inhibition of human MOLT4 cells assessed as cell growth at 10 '-4 M after 48 hrs by sulforhodamine B assay; conditions: MOLT-4, 48 h, read-out: Activity
[10] = Growth inhibition of human NCI-ADR-RES cells assessed as growth inhibition at 10 uM after 48 hrs by sulforhodamine B assay; conditions: read-out: GI
SK-MEL-2 = assay: Growth inhibition of human SK-MEL-2 cells assessed as cell growth at 10 '-7 M after 48 hrs by sulforhodamine B assay; conditions: SK-MEL-2, 48 h, read-out: Activity
SN12C = assay: Growth inhibition of human SN12C cells assessed as growth inhibition at 10 uM after 48 hrs by sulforhodamine B assay; conditions: read-out: GI
[11] = read-out: LD50 (the source's name)

## Cc1cc(=O)oc2cc(OCCn3c(C)nn(-c4ccc(Cl)cc4)c3=O)ccc12
DU-145
  growth at 0.1 µM: 108%
K562
  GI50: 1290 nM
  TGI: > 1000 nM
K562; [11]
  CC50: > 1000 nM
BT-549 [1]
  growth at 0.01 µM: 105%
MDA-MB-435
  growth at 0.1 µM: 94%
OVCAR-4
  growth at 10 µM: -1%
U-251
  growth at 0.1 µM: 97%
CAKI-1
  GI50: 1000 nM
  TGI: > 1000 nM
CAKI-1; [11]
  CC50: > 1000 nM
[2]
  GI50: 1000 nM
  TGI: > 1000 nM
[2]; [11]
  CC50: > 1000 nM
Malme-3M
  growth at 0.1 µM: 104%
[3]
  growth at 100 µM: 17%
SK-MEL-28
  inhibition of growth at 10 µM: 59.2%
RXF 393
  growth at 0.01 µM: 95%
HOP-62
  growth at 0.1 µM: 103%
BT-549 [4]
  growth at 1 µM: 89%
OVCAR-8 [5]
  growth at 0.1 µM: 98%
UACC-257
  growth at 1 µM: 96%
OVCAR-8 [6]
  growth at 10 µM: 31%
SNB-19
  growth at 1 µM: 80%
KM12
  growth at 1 µM: 58%
SF-295
  inhibition of growth at 10 µM: 86%
[7]
  growth at 0.01 µM: 102%
NCI-H23 [8]
  growth at 10 µM: 32%
M14
  GI50: 2360 nM
  TGI: > 1000 nM
M14; [11]
  CC50: > 1000 nM
NCI-H23 [9]
  growth at 1 µM: 64%
MOLT-4
  growth at 100 µM: 17%
[10]
  inhibition of growth at 10 µM: 75.3%
SK-MEL-2
  growth at 0.1 µM: 107%
SN12C
  inhibition of growth at 10 µM: 48.2%
